Consider 10 compounds from ChEMBL document CHEMBL1671797, “Lipophilic derivatives of leu-enkephalinamide: in vitro permeability, stability and in vivo nasal delivery” (Bioorg Med Chem, 2011).

Series [1] concerns Plasma. Briefly: Stability of the compound in human plasma by HPLC analysis. Type of series: ADME, cell-free. The procedure, abridged:
(§1)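 Compound at 1 mg/mL in PBS mixed 1:1 with human plasma from healthy volunteers at 37 °C. Aliquots taken at set times, put on ice, proteins precipitated with acetonitrile, spun 10,000 rpm 10 min. Supernatant run on C18 RP-HPLC (water/acetonitrile/TFA gradient), detection at 214 nm. Percent of initial peptide remaining plotted against time.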

The nature of series [2]: Apparent permeability across human Caco2 cells by LC-MS/MS analysis. Particulars: Caco-2. Type of series: ADME, cell-based. The procedure, abridged: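 Caco-2 cells (passage 25–35, DMEM with 10% FBS, 1% NEAA) grown 21–28 days on 0.4 µm polycarbonate Transwell inserts; TEER 2.5–5 kΩ/cm2 before use. Rinsed with EDTA/DPBS then HBSS/25 mM HEPES pH 7.4, equilibrated 30 min at 37 °C. 200 µM apical dose; basolateral sampling at 30, 90, 120, 150 min. Papp from steady-state flux; 4 wells/experiment, ≥3 experiments; 14C mannitol control.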

Series [3] is described as follows: Stability of the compound in human Caco2 cell homogenate assessed as half life by LC-MS/MS analysis. It counts as ADME, Colon. Particulars: Caco-2 cell homogenate. The essentials:
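Confluent Caco-2 cells (21–28 days) rinsed, sonicated, spun 2000 rpm 5 min; supernatant adjusted to 0.5 mg/mL protein. Homogenate mixed 1:1 with 200 µM compound in HBSS/HEPES. Sampled at 5–120 min, quenched with TFA-acidified water (pH 1–2). Endomorphin-1 run as enzyme-activity control. t1/2 by one-phase decay fit; 4 wells, ≥3 independent experiments.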

A short description of series [4]: Drug level in Sprague-Dawley rat blood at 1 mg/kg, intranasal after 10 mins by LC-MS/MS analysis. Particulars: whole blood, inhaled or intranasal. The arrangement: dose 1 mg/kg. It counts as ADME, organism-based. The procedure, abridged: (§2)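 Male Sprague–Dawley rats (450–530 g, n = 4; 2 PBS controls) under xylazine/tiletamine–zolazepam anaesthesia. Dose given as 50 µL suspension in PBS pH 7.4 through a tube inserted 15 mm into the nasal cavity. CO2 euthanasia at 10 min. Tissues and blood homogenised or diluted in cold PBS, sonicated, acetonitrile-precipitated. Quantified against standards made in brain-homogenate matrix.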

Series [5] concerns Plasma. Briefly: Stability of the compound in human plasma assessed as degradation by HPLC analysis. It counts as ADME, cell-free. The essentials: as §1
A short description of series [6]: Drug level in Sprague-Dawley rat brain at 1 mg/kg, intranasal after 10 mins by LC-MS/MS analysis. Type of series: ADME, organism-based. The arrangement: dose 1 mg/kg. Particulars: inhaled or intranasal, read-out: Drug uptake. The essentials:
as §2

The nature of series [7]: Drug level in Sprague-Dawley rat olfactory bulb at 1 mg/kg, intranasal after 10 mins by LC-MS/MS analysis. Particulars: inhaled or intranasal, read-out: Drug uptake. It counts as ADME, organism-based. The arrangement: dose 1 mg/kg. The procedure, abridged: as §2
The nature of series [8]: Stability of the compound in human plasma assessed as half life by HPLC analysis. It counts as ADME, cell-free. The procedure, abridged:
as §1

Non-standard residues stand in square brackets, D forms with d. Residues, ends and D or L forms follow the SMILES beside them. Gly(decyl) = CCCCCCCCCC[C@H](N)C(=O)O; Aoc(2) = CCCCCC[C@H](N)C(=O)O

`CCCCCC[C@@H](N)C(=O)N[C@@H](Cc1ccc(O)cc1)C(=O)NCC(=O)NCC(=O)N[C@@H](Cc1ccccc1)C(=O)N[C@@H](CC(C)C)C(N)=O`: the Stability entry with Plasma [1] is “Stable”.
As to `CCCCCC[C@H](NC(=O)[C@H](CC(C)C)NC(=O)[C@H](Cc1ccccc1)NC(=O)CNC(=O)CNC(=O)[C@H](Cc1ccc(O)cc1)NC(C)=O)C(N)=O` (Ac-YGGFL[Aoc(2)]-NH2), in series [2], the Papp was 0.763 ×10⁻⁶ cm/s. In series [3], the half-life was determined as 13.8 min.
For `CCCCCC[C@H](NC(=O)[C@H](CC(C)C)NC(=O)[C@H](Cc1ccccc1)NC(=O)CNC(=O)CNC(=O)[C@@H](N)Cc1ccc(O)cc1)C(N)=O` (H-YGGFL[Aoc(2)]-NH2), the Papp in series [2] came out at 0.00477 ×10⁻⁶ cm/s. Also, in series [3], the half-life was found to be 5.4 min.
`CCCCCCCCCC[C@H](NC(=O)[C@H](CC(C)C)NC(=O)[C@H](Cc1ccccc1)NC(=O)CNC(=O)CNC(=O)[C@@H](N)Cc1ccc(O)cc1)C(N)=O` (H-YGGFL[Gly(decyl)]-NH2): the half-life in series [3] is 16.4 min.
In the case of `CCCCCC[C@H](N)C(=O)N[C@@H](Cc1ccc(O)cc1)C(=O)NCC(=O)NCC(=O)N[C@@H](Cc1ccccc1)C(=O)N[C@@H](CC(C)C)C(N)=O`, the concentration at 10 min was 6.53 nM in series [4], 13.5 nM in series [6] and 59 nM in series [7]. The Stability entry in the series on Plasma [5] is on record as “Unstable”. Also, the Papp in series [2] came to 2.51 ×10⁻⁶ cm/s. For the same compound, the values for the half-life in series [8] and in series [3] were 8.9 min and 31.7 min, respectively.
Take `CCCCCC[C@H](NC(C)=O)C(=O)N[C@@H](Cc1ccc(O)cc1)C(=O)NCC(=O)NCC(=O)N[C@@H](Cc1ccccc1)C(=O)N[C@@H](CC(C)C)C(N)=O` (Ac-[Aoc(2)]YGGFL-NH2): in series [2], the Papp was determined as 1.06 ×10⁻⁶ cm/s. The half-life in series [3] is 83 min.
Consider `CCCCCCCCCC[C@H](N)C(=O)N[C@@H](Cc1ccc(O)cc1)C(=O)NCC(=O)NCC(=O)N[C@@H](Cc1ccccc1)C(=O)N[C@@H](CC(C)C)C(N)=O` (H-[Gly(decyl)]YGGFL-NH2), for which the Papp in series [2] was 2.43 ×10⁻⁶ cm/s. Moreover, in series [3], the half-life was 14.7 min.
Regarding `CCCCCCCCCC[C@H](NC(=O)[C@H](CC(C)C)NC(=O)[C@H](Cc1ccccc1)NC(=O)CNC(=O)CNC(=O)[C@H](Cc1ccc(O)cc1)NC(C)=O)C(N)=O` (Ac-YGGFL[Gly(decyl)]-NH2), the half-life in series [3] was found to be 18.4 min.
As for `CC(C)C[C@H](NC(=O)[C@H](Cc1ccccc1)NC(=O)CNC(=O)CNC(=O)[C@@H](N)Cc1ccc(O)cc1)C(=O)O` [ENKEPHALIN], the apparent permeability (Papp) in series [2] turned out to be 0.31 ×10⁻⁶ cm/s.
On to `CCCCCCCCCC[C@H](NC(C)=O)C(=O)N[C@@H](Cc1ccc(O)cc1)C(=O)NCC(=O)NCC(=O)N[C@@H](Cc1ccccc1)C(=O)N[C@@H](CC(C)C)C(N)=O` (Ac-[Gly(decyl)]YGGFL-NH2), for which the half-life in series [3] was 27 min.

For orientation: Papp means the rate of passage across a membrane or cell layer, normalised by area and donor concentration. The term half-life denotes the time needed for the level to fall by half in the phase considered.
